# According to ChEMBL document CHEMBL4425132, “Antibacterial and Solubility Optimization of Thiomuracin A” (J Med Chem, 2016):
# Experiments:
# Enterococcus faecalis [1] = test: Antimicrobial activity against Enterococcus faecalis ATCC 29212 by broth microdilution method; type: functional
# Procedure, shortened: (§1)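 MICs determined by CLSI broth microdilution. Broth microdilution was used for every species tested, including the anaerobe C. difficile.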
# Staphylococcus aureus [2] = test: Antimicrobial activity against methicillin-resistant Staphylococcus aureus by broth microdilution method; type: functional
# Procedure, shortened: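 Broth microdilution MIC following CLSI methods, with broth microdilution used for all species.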
# Clostridioides difficile [3] = test: Antimicrobial activity against Clostridium difficile ATCC 43255 infected in golden Syrian hamster assessed as animal survival at 25 mg/kg, po for 5 days dosed starting 24 hrs after infection measured for 16 days; type: functional; conditions: ATCC 43255, po
# Procedure, shortened: (§2)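 Hamsters given a single subcutaneous clindamycin injection (10 mg/kg) on day -1. About 24 h later they were infected by oral gavage with ~7.5 x10^6 CFU/hamster. Inoculum was prepared from overnight plates resuspended in reinforced clostridial medium + 1% oxyrase. Oral dosing once daily for up to 5 days, 8 animals per dose. Animals observed twice daily for mortality, diarrhea and morbidity. Vehicle-only control group.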
# [4] = Aqueous solubility of the compound at 20 mg/ml after 24 hrs RP-HPLC based shake flask method; type: physicochemical; conditions: aqueous medium
# Procedure, shortened: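 Compound samples examined for dissolution. Clear solutions were reported as >starting concentration, with pH recorded. Samples with visible particles were filtered through 0.22 µ PVDF membranes, pH recorded, and dissolved drug quantified by RP-HPLC.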
# Clostridioides difficile [5] = test: Antimicrobial activity against Clostridium difficile ATCC 43255 by broth microdilution method; type: functional; procedure, shortened: as §1
# Streptococcus pyogenes = test: Antimicrobial activity against Streptococcus pyogenes ATCC BAA-595 by broth microdilution method; type: functional; procedure, shortened: as §1
# Enterococcus faecium = test: Antimicrobial activity against Enterococcus faecium 7130724 by broth microdilution method; type: functional; procedure, shortened: as §1
# Enterococcus faecalis [6] = test: Antimicrobial activity against Enterococcus faecalis NB04025 infected in CD1 mouse systemic infection model dosed intravenously once immediately following bacterial inoculation; type: functional; conditions: for ED50: NB04025, iv
# Staphylococcus aureus [7] = test: Antimicrobial activity against Staphylococcus aureus ATCC 49951 infected in CD1 mouse systemic infection model dosed intravenously 1 and 5 hrs after inoculation; type: functional; conditions: for ED50: ATCC 49951, iv
# Clostridioides difficile [8] = test: Antimicrobial activity against Clostridium difficile ATCC 43255 infected in golden Syrian hamster assessed as animal survival at 20 mg/kg, po for 5 days dosed starting 24 hrs after infection measured for 16 days; type: functional; conditions: ATCC 43255, po; procedure, shortened: as §2
# Clostridioides difficile [9] = test: Antimicrobial activity against Clostridium difficile ATCC 43255 infected in golden Syrian hamster assessed as animal survival at 5 mg/kg, po for 5 days dosed starting 24 hrs after infection measured for 16 days; type: functional; conditions: ATCC 43255, po; procedure, shortened: as §2
# [10] = Volume of distribution at steady state in Sprague-Dawley rat at 1 mg/kg, iv by LC-MS/MS method; type: ADME, organism-based; conditions: in vivo, read-out: Vdss
# Procedure, shortened: (§3)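 Rats fasted overnight before dosing and for 8 hr after. Blood collected into K2-EDTA tubes and centrifuged to plasma. Plasma protein-precipitated with acetonitrile containing glyburide internal standard. Analysis by LC-MS/MS on reversed-phase C18 columns with a 5% to 95% acetonitrile gradient over ~3.5 min (0.1% formic acid in both phases).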
# [11] = Clearance in Sprague-Dawley rat at 1 mg/kg, iv by LC-MS/MS method; type: ADME, organism-based; conditions: in vivo; procedure, shortened: as §3
# [12] = Half life in Sprague-Dawley rat at 1 mg/kg, iv by LC-MS/MS method; type: ADME, organism-based; conditions: in vivo; procedure, shortened: as §3
# [13] = AUC in Sprague-Dawley rat at 1 mg/kg, iv by LC-MS/MS method; type: ADME, organism-based; conditions: in vivo; procedure, shortened: as §3
# Clostridioides difficile [14] = test: Antimicrobial activity against Clostridium difficile ATCC 43255 infected in golden Syrian hamster assessed as animal survival at 10 mg/kg, po for 5 days dosed starting 24 hrs after infection measured for 16 days; type: functional; conditions: ATCC 43255, po; procedure, shortened: as §2
# Staphylococcus aureus [15] = test: Antimicrobial activity against Staphylococcus aureus ATCC 49951; type: functional
# Procedure, shortened: (§4)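 MIC by CLSI broth microdilution against the strains used in the mouse infection model.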
# Enterococcus faecalis [16] = test: Antimicrobial activity against Enterococcus faecalis NB04025; type: functional; procedure, shortened: as §4
Structure (SMILES),MIC (Enterococcus faecalis [1]) [µg/mL],MIC (Staphylococcus aureus [2]) [µg/mL],survival at 25 mg/kg (Clostridioides difficile [3]) [%],solubility thermodynamic at 24 h [4] [µg/mL],MIC (Clostridioides difficile [5]) [µg/mL],MIC (Streptococcus pyogenes) [µg/mL],MIC (Enterococcus faecium) [µg/mL],ED50 (Enterococcus faecalis [6]) [mg/kg],ED50 (Staphylococcus aureus [7]) [mg/kg],further results
Cc1sc2nc1C(=O)N[C@@H]([C@H](O)c1ccccc1)c1nc(cs1)C(=O)N[C@@H](Cc1ccc(O)cc1)C(=O)NCC(=O)N1C[C@H](O)[C@H](C)[C@H]1c1nc(cs1)-c1nc(cs1)-c1nc(-c3nc(C(=O)NCCCCC(=O)O)cs3)ccc1-c1nc(cs1)C(=O)N[C@H]2CC(N)=O,0.125,0.5,13,730,0.06,0.125,0.125,,,
Cc1sc2nc1C(=O)N[C@@H]([C@H](O)c1ccccc1)c1nc(cs1)C(=O)N[C@@H](Cc1ccc(O)cc1)C(=O)NCC(=O)N1C[C@H](O)[C@H](C)[C@H]1c1nc(cs1)-c1nc(cs1)-c1nc(-c3nc(NC(=O)O[C@H]4CC[C@H](C(=O)O)CC4)cs3)ccc1-c1nc(cs1)C(=O)N[C@H]2CC(N)=O,0.125,0.25,,6,0.03,0.125,0.125,,,
CN[C@H](CC(C)C)C(=O)N[C@H]1C(=O)N[C@@H](CC(N)=O)C(=O)N[C@H]2C(=O)N[C@H]3C(=O)N[C@H](C(=O)N[C@H](C(=O)O)c4cc(O)cc(O)c4-c4cc3ccc4O)[C@H](O)c3ccc(c(Cl)c3)Oc3cc2cc(c3O[C@@H]2O[C@H](CO)[C@@H](O)[C@H](O)[C@H]2O[C@H]2C[C@](C)(N)[C@H](O)[C@H](C)O2)Oc2ccc(cc2Cl)[C@H]1O [VANCOMYCIN],,,,,,,,7.74,1.1,survival at 20 mg/kg (Clostridioides difficile [8]): 38%
COCc1sc2nc1C(=O)NCC(=O)N[C@@H]([C@@H](O)c1ccccc1)c1nc(cs1)-c1nc(cs1)-c1nc(-c3nc(N(CCCCC(=O)O)C(=O)O[C@H]4CC[C@H](C(=O)O)CC4)cs3)ccc1-c1nc(cs1)C(=O)N[C@@H](CC(N)=O)C1=NC(C)=C(S1)C(=O)N[C@H]2C(C)C,,,,,,,,,,survival at 5 mg/kg (Clostridioides difficile [9]): 71 to 75%
Cc1sc2nc1C(=O)N[C@@H]([C@H](O)c1ccccc1)c1nc(cs1)C(=O)N[C@@H](Cc1ccc(O)cc1)C(=O)NCC(=O)N1C[C@H](O)[C@H](C)[C@H]1c1nc(cs1)-c1nc(cs1)-c1nc(-c3nc(C(=O)O)cs3)ccc1-c1nc(cs1)C(=O)N[C@H]2CC(N)=O,0.5,2,75,1,0.125,0.5,0.5,,,
CCCCCCCCCC(=O)N[C@@H](Cc1c[nH]c2ccccc12)C(=O)N[C@H](CC(N)=O)C(=O)N[C@@H](CC(=O)O)C(=O)N[C@@H]1C(=O)NCC(=O)N[C@@H](CCCN)C(=O)N[C@@H](CC(=O)O)C(=O)N[C@H](C)C(=O)N[C@@H](CC(=O)O)C(=O)NCC(=O)N[C@H](CO)C(=O)N[C@@H]([C@H](C)CC(=O)O)C(=O)N[C@@H](CC(=O)c2ccccc2N)C(=O)O[C@@H]1C,,,,,,,,2.6,0.21,
Cc1sc2nc1C(=O)N[C@@H]([C@H](O)c1ccccc1)c1nc(cs1)C(=O)N[C@@H](Cc1ccc(O)cc1)C(=O)NCC(=O)N1C[C@H](O)[C@H](C)[C@H]1c1nc(cs1)-c1nc(cs1)-c1nc(-c3nc(C(=O)N(CCCCC(=O)O)[C@H]4CC[C@H](C(=O)O)CC4)cs3)ccc1-c1nc(cs1)C(=O)N[C@H]2CC(N)=O,1,2,,3400,0.125,0.5,1,,,
Cc1sc2nc1C(=O)N[C@@H]([C@H](O)c1ccccc1)c1nc(cs1)C(=O)N[C@@H](Cc1ccc(O)cc1)C(=O)NCC(=O)N1C[C@H](O)[C@H](C)[C@H]1c1nc(cs1)-c1nc(cs1)-c1nc(-c3nc(C(=O)N[C@H]4CC[C@H](C(=O)O)CC4)cs3)ccc1-c1nc(cs1)C(=O)N[C@H]2CC(N)=O,0.125,0.25,,750,0.03,0.25,0.125,0.71,3.42,Vd [10]: 0.032 L/kg; clearance [11]: 0.98 mL/min/kg; Activity (Enterococcus faecalis [6]): Dose-dependent effect; Activity (Staphylococcus aureus [7]): Dose-dependent effect; half-life [12]: 1.8 h; AUC [13]: 13.2 µM·h; survival at 10 mg/kg (Clostridioides difficile [14]): 0%
Cc1sc2nc1C(=O)N[C@@H]([C@H](O)c1ccccc1)c1nc(cs1)C(=O)N[C@@H](Cc1ccc(O)cc1)C(=O)NCC(=O)N1C[C@H](O)[C@H](C)[C@H]1c1nc(cs1)-c1nc(cs1)-c1nc(-c3nc(N(CCCCC(=O)O)C(=O)O[C@H]4CC[C@H](C(=O)O)CC4)cs3)ccc1-c1nc(cs1)C(=O)N[C@H]2CC(N)=O,0.25,0.25,,9700,0.06,0.125,0.125,,,survival at 5 mg/kg (Clostridioides difficile [9]): 25%; survival at 10 mg/kg (Clostridioides difficile [14]): 63%
Cc1sc2nc1C(=O)N[C@@H]([C@H](O)c1ccccc1)c1nc(cs1)C(=O)N[C@@H](Cc1ccc(O)cc1)C(=O)NCC(=O)N1C[C@H](O)[C@H](C)[C@H]1c1nc(cs1)-c1nc(cs1)-c1nc(-c3nc(C(N)=O)cs3)ccc1-c1nc(cs1)C(=O)N[C@H]2CC(N)=O,0.25,0.25,0,,< 0.008,1,0.5,1.5,8,MIC (Staphylococcus aureus [15]): 1 µg/mL; MIC (Enterococcus faecalis [16]): 0.125 µg/mL
